Results reported in ChEMBL document CHEMBL4414574, “Structure-Based Discovery and Development of a Series of Potent and Selective Bromodomain and Extra-Terminal Protein Inhibitors” (J Med Chem, 2019).
The source made the active and inactive calls. The calls are words filed in the database; no cut-off is given here.

Legend:
[1] = AUC (0 to infinity) in rat plasma at 3 mg/kg, iv; type: ADME, organism-based; parameters: dose 3 mg/kg, route intravenous, time infinity
Outline: (§1)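 Compound was given orally or intravenously in 1% DMSO/0.5% HPMC vehicle. Concentrations in plasma, or in brain where stated, gave Tmax, Cmax, T1/2, AUC0-t and AUC0-inf.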

[2] = AUC (0 to t) in ICR mouse at 10 mg/kg, po administered via gavage measured after 0.25 to 24 hrs by UPLC/MS analysis; type: ADME, organism-based; parameters: time 0.25-24 hr, dose 10 mg/kg, route oral; conditions: in vivo
Outline: (§2)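 Male ICR mice were dosed orally in 1% DMSO/0.5% HPMC vehicle. Plasma (and brain, where stated) concentrations gave Tmax, Cmax, T1/2, AUC0-t and AUC0-inf.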

[3] = target: T1, Bromodomain-containing protein 4 (Homo sapiens, UniProt O60885); assay: Inhibition of BRD4 in human MV4-11 cells assessed as reduction in BCL2 phosphorylation at ser70 residues after 24 hrs by Western blot analysis; type: cell-based
Outline: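 MV4-11 cells exposed to graded doses for 24 h; lysates immunoblotted for phospho-BCL2, with GAPDH as loading control.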

[4] = target: Bromodomain-containing protein 9 (Homo sapiens) (UniProt Q9H8M2); assay: Binding affinity to human partial length BRD9 (R130 to V259 residues) expressed in Escherichia coli BL21 cells assessed as residual binding level at 1 uM measured after 1 hr by quantitative PCR based BROMOscan assay relative to control
Outline: (§3)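 A BROMOScan competition-binding panel of 32 bromodomains was run at a single 1 μM compound concentration. Results are primary-screen 'Percent Control', where lower values indicate stronger binding.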

SK-OV-3 = assay: Antiproliferative activity against human SKOV3 cells after 72 hrs by CCK8 or SRB assay; type: functional, cell-based
[5] = target: Proto-oncogene tyrosine-protein kinase Src (Homo sapiens) (UniProt P12931); assay: Inhibition of Src (unknown origin) at 10 uM using poly (Glu, Tyr) 4:1 as substrate after 60 mins by ELISA
[6] = Toxicity in Balb/c nude mouse xenografted with human MV4-11 cells assessed as effect on mouse survival at 10 to 50 mg/kg, administered once daily; type: organism-based; conditions: in vivo
MV4-11 [7] = assay: Induction of apoptosis in human MV4-11 cells assessed as increase in cleaved caspase-7 level after 24 hrs by Western blot analysis; type: functional, cell-based
Outline: (§4)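 MV4-11 cells exposed to compound at the indicated doses for 24 h; lysates probed by Western blotting for the target protein, with GAPDH as loading control.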

A549 = assay: Antiproliferative activity against human A549 cells after 72 hrs by CCK8 or SRB assay; type: functional, cell-based
[8] = Cmax in ICR mouse brain at 50 mg/kg, po administered via gavage measured after 0.25 to 24 hrs by UPLC/MS analysis; type: ADME, organism-based; parameters: dose 50 mg/kg, route oral
Outline: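 Male ICR mice dosed orally in 1% DMSO/0.5% HPMC vehicle; plasma or brain drug levels used to derive Tmax, Cmax, AUC0-t, AUC0-inf and T1/2.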

[9] = AUC (0 to infinity) in rat brain at 50 mg/kg, po; type: ADME, organism-based; parameters: dose 50 mg/kg, time infinity, route oral; outline: as §1
HT-29 = assay: Antiproliferative activity against human HT-29 cells after 72 hrs by CCK8 or SRB assay; type: functional, cell-based
MV4-11 [10] = assay: Antiproliferative activity against human MV4-11 cells after 72 hrs by CCK8 or SRB assay; type: functional, cell-based
[11] = target: Tyrosine-protein kinase ABL1 (Homo sapiens) (UniProt P00519); assay: Inhibition of Abl (unknown origin) at 10 uM using poly (Glu, Tyr) 4:1 as substrate after 60 mins by ELISA
MV4-11 [12] = assay: Induction of apoptosis in human MV4-11 cells assessed as decrease in full-length caspase-8 level at 10 to 1000 nM after 24 hrs by Western blot analysis; type: functional, cell-based; outline: as §4
[13] = target: T1, Bromodomain-containing protein 4; assay: Binding affinity to human partial length BRD4 bromodomain 1 long isoform (N44 to E168 residues) expressed in Escherichia coli BL21 cells assessed as residual binding level at 1 uM measured after 1 hr by quantitative PCR based BROMOscan assay relative to control; outline: as §3
[14] = target: SWI/SNF-related matrix-associated actin-dependent regulator of chromatin subfamily A member 4 (Homo sapiens) (UniProt P51532); assay: Binding affinity to human partial length SMARCA4 (A1448 to S1575 residues) expressed in Escherichia coli BL21 cells assessed as residual binding level at 1 uM measured after 1 hr by quantitative PCR based BROMOscan assay relative to control
Outline: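 Bromodomain panel screen (32 bromodomains) run at 1 μM single concentration; primary binding reported as 'Percent Control', lower values meaning stronger interaction.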

[15] = Clearance in rat liver microsomes; type: ADME, Microsome; conditions: read-out: CLH
[16] = target: Bromodomain adjacent to zinc finger domain protein 2B (Homo sapiens) (UniProt Q9UIF8); assay: Binding affinity to human partial length BAZ2B (S2054 to S2168 residues) expressed in Escherichia coli BL21 cells assessed as residual binding level at 1 uM measured after 1 hr by quantitative PCR based BROMOscan assay relative to control; outline: as §3
[17] = AUC (0 to t) in rat plasma at 10 mg/kg, po; type: ADME, organism-based; outline: as §1
[18] = target: Bromodomain testis-specific protein (Homo sapiens) (UniProt Q58F21); assay: Binding affinity to human partial length BRDT bromodomain 2 (K250 to E382 residues) expressed in Escherichia coli BL21 cells assessed as residual binding level at 1 uM measured after 1 hr by quantitative PCR based BROMOscan assay relative to control; outline: as §3
[19] = target: Bromodomain-containing protein 7 (Homo sapiens) (UniProt Q9NPI1); assay: Binding affinity to human partial length BRD7 (L125 to R254 residues) expressed in […] assessed as residual binding level at 1 uM measured after 1 hr by quantitative PCR based BROMOscan assay relative to control; outline: as §3
[20] = target: Voltage-gated inwardly rectifying potassium channel KCNH2 (Homo sapiens, UniProt Q12809); assay: Inhibition of human ERG at 40 uM by automatic patch clamp method
[21] = Tmax in ICR mouse plasma at 100 mg/kg, po administered via gavage measured after 0.25 to 24 hrs by UPLC/MS analysis; type: ADME, organism-based
Outline: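 Male ICR mice dosed orally (3, 10 or 100 mg/kg, per line) in 1% DMSO/0.5% HPMC vehicle; plasma drug levels measured.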

[22] = AUC (0 to infinity) in ICR mouse plasma at 100 mg/kg, po administered via gavage measured after 0.25 to 24 hrs by UPLC/MS analysis; type: ADME, organism-based; parameters: dose 100 mg/kg, time infinity, route oral; outline: as §2
[23] = Ratio of drug level in brain to plasma in rat; type: ADME
Outline: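 Rats dosed orally at 50 mg/kg in 1% DMSO/0.5% HPMC; drug measured in plasma and brain.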

CYP3A4 = CYP3A4 (Homo sapiens, UniProt P08684); assay: Reversible inhibition of CYP3A4 in human liver microsomes at 10 uM using midazolam or testosterone as substrate preincubated for 5 mins followed by NADPH addition and measured after 20 mins relative to control; type: ADME; conditions: probe midazolam or testosterone
Outline: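 Human liver microsomes 0.2 mg/mL, 100 mM phosphate pH 7.4, 10 μM test compound, probe cocktail (10 μM midazolam, 100 μM testosterone, 10 μM dextromethorphan, 20 μM diclofenac, 100 μM phenacetin, 100 μM mephenytoin); organic solvent <1%; 5 min preincubation at 37 °C, started with NADPH-generating system, 20 min reaction; metabolite formation expressed relative to PBS control.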

Chain of Bromodomain-containing protein 9 (Homo sapiens) (Q9H8M2 whole entry, the tested form may be a part): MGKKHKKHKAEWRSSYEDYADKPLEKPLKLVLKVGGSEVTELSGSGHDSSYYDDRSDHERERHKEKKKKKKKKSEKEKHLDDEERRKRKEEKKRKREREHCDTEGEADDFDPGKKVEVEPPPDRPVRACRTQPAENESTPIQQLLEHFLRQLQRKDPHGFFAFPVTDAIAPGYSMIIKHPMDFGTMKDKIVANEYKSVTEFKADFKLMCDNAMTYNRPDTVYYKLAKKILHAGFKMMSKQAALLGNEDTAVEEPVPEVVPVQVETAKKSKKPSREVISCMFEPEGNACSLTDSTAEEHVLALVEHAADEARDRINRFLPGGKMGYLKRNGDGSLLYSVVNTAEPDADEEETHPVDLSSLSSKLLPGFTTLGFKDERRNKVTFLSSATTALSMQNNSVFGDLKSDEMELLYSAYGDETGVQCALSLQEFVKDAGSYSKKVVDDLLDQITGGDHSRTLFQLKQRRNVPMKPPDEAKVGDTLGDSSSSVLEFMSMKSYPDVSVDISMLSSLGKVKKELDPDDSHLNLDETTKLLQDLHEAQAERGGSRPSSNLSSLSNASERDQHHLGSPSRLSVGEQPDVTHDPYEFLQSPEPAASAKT
Chain of Tyrosine-protein kinase ABL1 (Homo sapiens) (P00519 whole entry): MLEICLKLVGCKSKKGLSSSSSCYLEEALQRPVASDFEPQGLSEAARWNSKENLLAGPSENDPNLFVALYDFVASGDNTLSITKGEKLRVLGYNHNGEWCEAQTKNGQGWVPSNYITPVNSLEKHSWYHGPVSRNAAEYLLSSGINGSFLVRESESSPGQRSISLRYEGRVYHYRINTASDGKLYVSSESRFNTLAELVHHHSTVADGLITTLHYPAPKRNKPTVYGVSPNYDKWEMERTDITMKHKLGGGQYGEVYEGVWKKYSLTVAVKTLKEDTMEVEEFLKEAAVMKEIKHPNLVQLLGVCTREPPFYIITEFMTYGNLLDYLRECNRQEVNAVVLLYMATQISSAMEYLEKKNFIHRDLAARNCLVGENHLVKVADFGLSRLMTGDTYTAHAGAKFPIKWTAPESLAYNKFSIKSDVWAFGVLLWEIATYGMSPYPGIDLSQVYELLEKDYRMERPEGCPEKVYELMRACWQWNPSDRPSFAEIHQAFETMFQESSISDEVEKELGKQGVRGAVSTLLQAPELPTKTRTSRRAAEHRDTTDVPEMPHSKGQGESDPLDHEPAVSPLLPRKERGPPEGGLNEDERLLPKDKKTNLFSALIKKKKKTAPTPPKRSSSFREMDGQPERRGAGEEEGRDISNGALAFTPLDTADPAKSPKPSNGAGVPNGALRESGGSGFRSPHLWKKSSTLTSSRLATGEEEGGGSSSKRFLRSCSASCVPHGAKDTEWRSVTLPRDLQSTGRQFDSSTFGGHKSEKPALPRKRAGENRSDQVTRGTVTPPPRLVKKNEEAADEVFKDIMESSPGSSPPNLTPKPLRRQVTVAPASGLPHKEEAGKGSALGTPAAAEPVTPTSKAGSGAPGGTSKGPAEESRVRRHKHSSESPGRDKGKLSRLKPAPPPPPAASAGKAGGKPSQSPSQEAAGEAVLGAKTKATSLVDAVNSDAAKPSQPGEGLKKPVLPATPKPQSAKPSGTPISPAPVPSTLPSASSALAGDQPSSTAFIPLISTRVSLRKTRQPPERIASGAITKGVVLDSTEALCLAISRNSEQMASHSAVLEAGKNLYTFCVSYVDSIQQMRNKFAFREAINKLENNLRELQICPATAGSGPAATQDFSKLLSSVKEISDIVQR
Chain of SWI/SNF-related matrix-associated actin-dependent regulator of chromatin subfamily A member 4 (Homo sapiens) (P51532 whole entry, the tested form may be a part): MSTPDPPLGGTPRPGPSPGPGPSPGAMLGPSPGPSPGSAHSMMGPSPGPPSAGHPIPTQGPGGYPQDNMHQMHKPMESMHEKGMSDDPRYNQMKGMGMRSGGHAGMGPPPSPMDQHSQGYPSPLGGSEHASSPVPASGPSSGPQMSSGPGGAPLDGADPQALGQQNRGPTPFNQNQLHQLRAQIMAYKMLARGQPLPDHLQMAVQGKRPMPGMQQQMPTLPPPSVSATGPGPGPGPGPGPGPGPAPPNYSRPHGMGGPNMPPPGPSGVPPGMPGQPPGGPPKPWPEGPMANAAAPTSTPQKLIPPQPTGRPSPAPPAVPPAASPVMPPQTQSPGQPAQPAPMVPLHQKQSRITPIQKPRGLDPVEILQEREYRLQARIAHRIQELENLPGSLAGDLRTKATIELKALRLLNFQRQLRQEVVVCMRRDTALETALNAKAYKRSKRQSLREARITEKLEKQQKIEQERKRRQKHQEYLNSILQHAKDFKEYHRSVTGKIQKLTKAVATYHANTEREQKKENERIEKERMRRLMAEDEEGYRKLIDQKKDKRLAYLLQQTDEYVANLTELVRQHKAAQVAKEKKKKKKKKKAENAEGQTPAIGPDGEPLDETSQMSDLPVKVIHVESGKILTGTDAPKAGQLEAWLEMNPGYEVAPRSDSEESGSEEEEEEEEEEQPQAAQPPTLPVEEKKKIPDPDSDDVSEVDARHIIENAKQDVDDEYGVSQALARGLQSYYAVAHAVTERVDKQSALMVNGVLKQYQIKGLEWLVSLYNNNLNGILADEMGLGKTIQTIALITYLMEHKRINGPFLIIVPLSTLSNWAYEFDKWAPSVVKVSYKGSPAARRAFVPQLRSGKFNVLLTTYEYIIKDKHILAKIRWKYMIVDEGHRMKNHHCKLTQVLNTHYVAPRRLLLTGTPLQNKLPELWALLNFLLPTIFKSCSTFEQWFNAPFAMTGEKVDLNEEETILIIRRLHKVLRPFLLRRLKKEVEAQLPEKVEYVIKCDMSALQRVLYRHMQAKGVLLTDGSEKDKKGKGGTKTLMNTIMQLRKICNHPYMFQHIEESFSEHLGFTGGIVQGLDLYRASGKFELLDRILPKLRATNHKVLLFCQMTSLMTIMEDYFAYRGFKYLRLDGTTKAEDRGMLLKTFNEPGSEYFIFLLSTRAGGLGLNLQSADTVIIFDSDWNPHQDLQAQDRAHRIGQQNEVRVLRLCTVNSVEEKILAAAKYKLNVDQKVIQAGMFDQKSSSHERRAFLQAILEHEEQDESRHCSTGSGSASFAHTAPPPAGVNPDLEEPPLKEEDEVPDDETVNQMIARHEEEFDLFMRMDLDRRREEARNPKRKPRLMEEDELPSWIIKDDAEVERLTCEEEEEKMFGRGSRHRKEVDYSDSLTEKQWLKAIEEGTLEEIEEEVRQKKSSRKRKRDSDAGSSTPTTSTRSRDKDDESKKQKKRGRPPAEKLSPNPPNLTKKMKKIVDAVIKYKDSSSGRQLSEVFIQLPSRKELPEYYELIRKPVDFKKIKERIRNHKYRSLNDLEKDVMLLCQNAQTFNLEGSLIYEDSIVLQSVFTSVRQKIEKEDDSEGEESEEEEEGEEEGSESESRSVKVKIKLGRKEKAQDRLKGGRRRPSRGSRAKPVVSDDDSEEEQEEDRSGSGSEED
Chain of Bromodomain-containing protein 7 (Homo sapiens) (Q9NPI1 whole entry, the tested form may be a part): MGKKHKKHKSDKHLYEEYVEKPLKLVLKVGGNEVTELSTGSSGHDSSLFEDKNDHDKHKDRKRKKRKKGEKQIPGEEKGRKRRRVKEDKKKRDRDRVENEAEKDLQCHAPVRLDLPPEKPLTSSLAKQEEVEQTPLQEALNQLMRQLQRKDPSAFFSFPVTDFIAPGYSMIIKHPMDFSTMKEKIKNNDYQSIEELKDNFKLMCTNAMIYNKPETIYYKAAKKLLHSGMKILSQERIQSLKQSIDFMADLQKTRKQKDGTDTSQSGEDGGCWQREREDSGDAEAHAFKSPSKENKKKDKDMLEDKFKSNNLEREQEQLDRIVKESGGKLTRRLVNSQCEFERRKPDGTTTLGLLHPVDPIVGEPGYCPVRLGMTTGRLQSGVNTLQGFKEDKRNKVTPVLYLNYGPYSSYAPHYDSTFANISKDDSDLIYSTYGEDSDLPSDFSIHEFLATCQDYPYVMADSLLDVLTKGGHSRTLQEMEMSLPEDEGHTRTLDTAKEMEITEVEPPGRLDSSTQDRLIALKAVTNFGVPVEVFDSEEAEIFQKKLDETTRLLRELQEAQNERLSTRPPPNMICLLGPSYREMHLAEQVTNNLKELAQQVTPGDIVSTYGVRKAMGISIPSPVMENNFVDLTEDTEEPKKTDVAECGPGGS
Chain of CYP3A4 (P08684 whole entry): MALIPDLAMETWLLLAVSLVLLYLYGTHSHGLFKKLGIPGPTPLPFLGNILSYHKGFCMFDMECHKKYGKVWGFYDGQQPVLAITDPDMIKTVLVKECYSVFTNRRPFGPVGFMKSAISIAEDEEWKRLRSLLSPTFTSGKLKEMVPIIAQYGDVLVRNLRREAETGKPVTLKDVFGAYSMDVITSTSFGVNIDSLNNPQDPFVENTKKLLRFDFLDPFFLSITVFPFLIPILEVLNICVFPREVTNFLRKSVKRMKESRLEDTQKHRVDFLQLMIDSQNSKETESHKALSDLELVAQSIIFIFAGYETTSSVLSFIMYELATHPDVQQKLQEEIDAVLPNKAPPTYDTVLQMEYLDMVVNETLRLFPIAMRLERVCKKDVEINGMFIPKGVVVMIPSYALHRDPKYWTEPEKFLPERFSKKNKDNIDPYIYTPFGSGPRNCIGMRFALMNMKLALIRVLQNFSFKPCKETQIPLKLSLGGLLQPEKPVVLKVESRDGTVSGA
Chain of Proto-oncogene tyrosine-protein kinase Src (Homo sapiens) (P12931 2-536 limits assumed): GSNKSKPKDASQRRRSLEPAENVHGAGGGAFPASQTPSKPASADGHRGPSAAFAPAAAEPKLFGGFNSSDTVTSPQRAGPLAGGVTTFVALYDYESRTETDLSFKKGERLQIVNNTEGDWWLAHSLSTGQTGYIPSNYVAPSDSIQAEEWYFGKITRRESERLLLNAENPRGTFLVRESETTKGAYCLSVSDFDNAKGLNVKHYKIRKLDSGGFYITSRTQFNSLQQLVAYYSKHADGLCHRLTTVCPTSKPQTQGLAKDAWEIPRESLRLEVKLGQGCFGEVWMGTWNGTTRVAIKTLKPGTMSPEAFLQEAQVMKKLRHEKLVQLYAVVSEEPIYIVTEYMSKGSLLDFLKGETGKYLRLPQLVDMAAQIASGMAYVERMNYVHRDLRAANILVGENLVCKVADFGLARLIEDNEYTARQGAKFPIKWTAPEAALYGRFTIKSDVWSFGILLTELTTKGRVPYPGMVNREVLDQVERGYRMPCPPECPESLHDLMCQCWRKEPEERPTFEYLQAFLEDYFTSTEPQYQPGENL

## Cc1ccc(-n2nc(C(=O)N3C[C@@H](C)N[C@@H](C)C3)nc2-c2ccc3c(c2)N(C2CCCC2)[C@H](C)C(=O)N3C)cc1
[1]
  AUC(0-inf): 2080 ng·h/mL
[2]
  AUC(0-t): 7380 ng·h/mL
[3]
  inhibition: Dose-dependent effect
[4]
  Activity: 70 to 100%
SK-OV-3
  Activity: Active
[5]
  inhibition: Active
[6]
  Activity: Non-Toxic
MV4-11 [7]
  Activity: Dose-dependent effect
A549
  Activity: Active
[8]
  Cmax: 377 ng/mL
[9]
  AUC(0-inf): 399 ng·h/mL
HT-29
  Activity: Active
MV4-11 [10]
  Activity: Active
[11]
  inhibition: Active
MV4-11 [12]
  Activity: Active
[13]
  Activity: < 5%
[14]
  Activity: 70 to 100%
[15]
  microsomal CLint: 28 µL/min/mg
[16]
  Activity: 70 to 100%
[17]
  AUC(0-t): 1220 ng·h/mL
[18]
  Activity: < 5%
[19]
  Activity: 70 to 100%
[20]
  inhibition (INH): Not Active
[21]
  Tmax: 1.5 h
[22]
  AUC(0-inf): 82400 ng·h/mL
[23]
  BPR: 8.7%
CYP3A4
  inhibition at 20 min, 10 µM: 23 to 28%
